ChEMBL document CHEMBL3763062, “Conformational Analysis of the Host-Defense Peptides Pseudhymenochirin-1Pb and -2Pa and Design of Analogues with Insulin-Releasing Activities and Reduced Toxicities” (J Nat Prod, 2015)
≈ marks a conversion by molar mass, not a printed value. Residues, ends and D or L forms follow the SMILES beside them.

Experiments:
[1] = test system: A549; experiment: Cytotoxicity against human A549 cells assessed as cell viability after 24 hrs by CellTiter-Glo luminescent assay; assay type: functional, cell-based; conditions: A549, 24 h
Procedure, shortened: (§1)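 Human tumour lines and HUVEC were cultured at 37 °C in medium with antibiotics. Cells were seeded at 5 × 10³ cells/well and exposed to peptides (10⁻⁶–10⁻⁴ M) in triplicate for 24 h at 37 °C. Viability was read as ATP luminescence. IC50 is the mean concentration giving 50% cell death over at least three independent experiments.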

[2] = Cytotoxicity against Swiss mouse RBC assessed as hemolytic activity […]; assay type: cell-based; conditions: Erythrocyte
Procedure, shortened: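 Erythrocytes came from male NIH Swiss mice and were exposed to peptides at 1.6 × 10⁻⁶ to […]. IC50 is the mean concentration producing 50% haemolysis.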

[3] = test system: HUVEC; experiment: Cytotoxicity against human HUVEC cells assessed as cell viability after 24 hrs by CellTiter-Glo luminescent assay; assay type: cell-based; procedure, shortened: as §1
[4] = test system: HT-29; experiment: Cytotoxicity against human HT-29 cells assessed as cell viability after 24 hrs by CellTiter-Glo luminescent assay; assay type: functional, cell-based; conditions: HT-29, 24 h; procedure, shortened: as §1
[5] = Cytotoxicity in rat BRIN-BD11 cells assessed as LDH release at >= 1 uM after 20 mins by CytoTox96 assay; assay type: cell-based; conditions: brin-bd11, 20 min
Procedure, shortened: (§2)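 BRIN-BD11 monolayers were exposed to peptides (10⁻¹¹ to 3 × 10⁻⁶ M; n = 6) for 20 min at 37 °C in KRB buffer with 5.6 mM glucose. LDH in the supernatant was quantified by a colorimetric kit and compared with 5.6 mM glucose alone.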

[6] = test system: MDA-MB-231; experiment: Cytotoxicity against human MDA-MB-231 cells assessed as cell viability after 24 hrs by CellTiter-Glo luminescent assay; assay type: functional, cell-based; conditions: MDA-MB-231, 24 h; procedure, shortened: as §1
[7] = (§3) Induction of insulin release in rat BRIN-BD11 cells after 20 mins by radioimmunoassay in presence of 5.6 mM glucose; assay type: functional; conditions: BRIN-BD11, 20 min, read-out: MEC
Procedure, shortened: (§4)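 BRIN-BD11 cells were seeded and allowed to attach overnight at 37 °C. They were then incubated 20 min at 37 °C with peptides (10⁻¹¹ to 3 × 10⁻⁶ M; n = 8) in KRB buffer with 5.6 mM glucose. Supernatant insulin was measured by radioimmunoassay, expressed as ng/10⁶ cells/20 min, and compared with 5.6 mM glucose alone.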

[8] = Induction of insulin release in rat BRIN-BD11 cells at […] after 20 mins measured per 10^6 cells by radioimmunoassay in presence of 5.6 mM glucose (reference value: 0.97 to 1.05 ng); assay type: functional
[9] = test system: Staphylococcus epidermidis; experiment: Antibacterial activity against Staphylococcus epidermidis ATCC 12228 by microdilution method; assay type: functional
Procedure, shortened: (§5)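 Reference ATCC strains tested. The MIC was determined by standard broth microdilution in three independent experiments.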

[10] = test system: Pseudomonas aeruginosa; experiment: Antibacterial activity against Pseudomonas aeruginosa ATCC 27853 by microdilution method; assay type: functional; procedure, shortened: as §5
[11] = test system: Staphylococcus aureus; experiment: Antibacterial activity against Staphylococcus aureus ATCC 25923 by microdilution method; assay type: functional; procedure, shortened: as §5
[12] = test system: Escherichia coli; experiment: Antibacterial activity against Escherichia coli ATCC 25922 by microdilution method; assay type: functional; procedure, shortened: as §5
[13] = Cytotoxicity in rat BRIN-BD11 cells assessed as LDH release at 1 or 3 uM after 20 mins by CytoTox96 assay; assay type: cell-based; conditions: brin-bd11, 20 min; procedure, shortened: as §2
[14] = Induction of insulin release in rat BRIN-BD11 cells at 3 uM after 20 mins in presence of 5.6 mM glucose by radioimmunoassay relative to control; assay type: functional; procedure, shortened: as §4
[15] = test system: BRIN-BD11; experiment: as §3; assay type: functional; procedure, shortened: as §4
[16] = Cytotoxicity in rat BRIN-BD11 cells assessed as LDH release at >1 uM after 20 mins by CytoTox96 assay; assay type: cell-based; conditions: brin-bd11, 20 min; procedure, shortened: as §2

MIC [9] [µM]	MIC [10] [µM]	MIC [11] [µM]	MIC [12] [µM]	Compound	IC50 [1] [µM]	IC50 [2] [µM]	IC50 [3] [µM]	IC50 [4] [µM]	Activity [5]	IC50 [6] [µM]	minimal effective concentration [7] [µM]	Activity [8] [ng]	Activity [13]	Activity [14] [%]	Activity [15]	Activity [16]
				CC[C@H](C)[C@H](N)C(=O)N[C@@H](CCCCN)C(=O)N[C@H](C(=O)N1CCC[C@H]1C(=O)N[C@@H](CO)C(=O)N[C@@H](Cc1ccccc1)C(=O)N[C@@H](Cc1ccccc1)C(=O)N[C@@H](CCCNC(=N)N)C(=O)N[C@@H](CC(N)=O)C(=O)N[C@H](C(=O)N[C@@H](CC(C)C)C(=O)N[C@@H](CCCCN)C(=O)N[C@@H](CCCCN)C(=O)N[C@H](C(=O)NCC(=O)N[C@@H](CCCCN)C(=O)N[C@H](CCCCN)C(=O)N[C@@H](C)C(=O)N[C@H](C(=O)N[C@@H](CO)C(=O)N[C@@H](CC(C)C)C(=O)N[C@H](C(=O)N[C@@H](C)C(=O)NCC(=O)N[C@@H](C)C(=O)N[C@@H](CC(C)C)C(=O)N[C@@H](CCCCN)C(=O)N[C@@H](CCC(N)=O)C(=O)N[C@@H](CO)C(=O)O)[C@@H](C)CC)C(C)C)C(C)C)[C@@H](C)CC)[C@@H](C)CC	2.1	19	5	11	Toxic	3.6	0.0003					
				C[C@H](N)C(=O)O [ALANINE]								4.2				
40 (≈ 126 µg/mL)	10 (≈ 31.6 µg/mL)	80 (≈ 253 µg/mL)	2.5 (≈ 7.89 µg/mL)	CC[C@H](C)[C@H](N)C(=O)N[C@@H](CCCCN)C(=O)N[C@H](C(=O)N1CCC[C@H]1C(=O)N[C@@H](CO)C(=O)N[C@@H](Cc1ccccc1)C(=O)N[C@@H](Cc1ccccc1)C(=O)N[C@H](CCCNC(=N)N)C(=O)N[C@@H](CC(N)=O)C(=O)N[C@H](C(=O)N[C@@H](CC(C)C)C(=O)N[C@@H](CCCCN)C(=O)N[C@@H](CCCCN)C(=O)N[C@H](C(=O)NCC(=O)N[C@@H](CCCCN)C(=O)N[C@@H](CCC(=O)O)C(=O)N[C@@H](C)C(=O)N[C@H](C(=O)N[C@@H](CO)C(=O)N[C@@H](CC(C)C)C(=O)N[C@H](C(=O)N[C@@H](C)C(=O)NCC(=O)N[C@@H](C)C(=O)N[C@@H](CC(C)C)C(=O)N[C@@H](CCCCN)C(=O)N[C@@H](CCC(N)=O)C(=O)N[C@@H](CO)C(=O)O)[C@@H](C)CC)C(C)C)C(C)C)[C@@H](C)CC)[C@@H](C)CC	7.2	> 100	27	35		20	0.0003		Non-toxic	190		
				H-GIFPIFAKLLGKVIKVASSLISKGRTK-OH [listing 1 of 2 here]	2.5	4	5	5.6	Toxic	4.3						
				H-GIFPIFAKLLGKVIKVASSLISKGRTK-OH [listing 2 of 2 here]							0.001					
2.5 (≈ 7.89 µg/mL)	20 (≈ 63.1 µg/mL)	5 (≈ 15.8 µg/mL)	10 (≈ 31.6 µg/mL)	CC[C@H](C)[C@H](N)C(=O)N[C@@H](CCCCN)C(=O)N[C@H](C(=O)N1CCC[C@H]1C(=O)N[C@@H](CO)C(=O)N[C@@H](Cc1ccccc1)C(=O)N[C@@H](Cc1ccccc1)C(=O)N[C@@H](CCCNC(=N)N)C(=O)N[C@@H](CC(N)=O)C(=O)N[C@H](C(=O)N[C@@H](CC(C)C)C(=O)N[C@@H](CCCCN)C(=O)N[C@@H](CCCCN)C(=O)N[C@H](C(=O)NCC(=O)N[C@@H](CCCCN)C(=O)N[C@@H](CCC(=O)O)C(=O)N[C@@H](C)C(=O)N[C@H](C(=O)N[C@@H](CO)C(=O)N[C@@H](CC(C)C)C(=O)N[C@H](C(=O)N[C@@H](C)C(=O)NCC(=O)N[C@@H](C)C(=O)N[C@@H](CC(C)C)C(=O)N[C@@H](CCCCN)C(=O)N[C@@H](CCC(N)=O)C(=O)N[C@@H](CO)C(=O)O)[C@@H](C)CC)C(C)C)C(C)C)[C@@H](C)CC)[C@@H](C)CC	2.5	30	5.6	9.5		6.6	0.0001			530	Dose-dependent effect	Toxic
5 (≈ 14.4 µg/mL)	80 (≈ 230 µg/mL)	5 (≈ 14.4 µg/mL)	80 (≈ 230 µg/mL)	CC[C@H](C)[C@H](NC(=O)CN)C(=O)N[C@@H](Cc1ccccc1)C(=O)N1CCC[C@H]1C(=O)N[C@H](C(=O)N[C@@H](Cc1ccccc1)C(=O)N[C@@H](C)C(=O)N[C@@H](CCCCN)C(=O)N[C@@H](CC(C)C)C(=O)N[C@@H](CC(C)C)C(=O)NCC(=O)N[C@@H](CCCCN)C(=O)N[C@H](C(=O)N[C@H](C(=O)N[C@@H](CCCCN)C(=O)N[C@H](C(=O)N[C@@H](C)C(=O)N[C@@H](CO)C(=O)N[C@@H](CO)C(=O)N[C@@H](CC(C)C)C(=O)N[C@H](C(=O)N[C@@H](CO)C(=O)N[C@@H](CCCCN)C(=O)NCC(=O)N[C@@H](CCCNC(=N)N)C(=O)NC(C(=O)N[C@@H](CCC(=O)O)C(=O)O)[C@@H](C)O)[C@@H](C)CC)C(C)C)[C@@H](C)CC)C(C)C)[C@@H](C)CC (some centres not stated) (HELM PEPTIDE1{G.I.F.P.I.F.A.K.L.L.G.K.V.I.K.V.A.S.S.L.I.S.K.G.R.[C[C@@H](O)C(N[*:1])C(=O)[*:2]].E}$$$$V2.0)	6	7	68	12		6.2	0.0001			700		Toxic
